Assays:
Rattus norvegicus [1] = test: Tested for percentage change in total cholesterol in cholic acid (0.5%)-cholesterol (1.5%) -peanut oil (5.5%)-fed rats at 3 mg/kg; assay type: functional
How it was run: (§1)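 Male Sprague-Dawley rats (200-225 g) got a single oral gavage at 4 p.m. The compound was suspended in 1.5% carboxymethylcellulose/0.2% Tween-20 in water; controls got vehicle. Rats then fed ad libitum overnight on chow with 5.5% peanut oil, 1.5% cholesterol and 0.5% cholic acid. Blood was taken by cardiac puncture under ether at 8 a.m. Serum total cholesterol is given as % change versus vehicle controls (unpaired two-tailed t-test, p<0.05).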

Rattus norvegicus [2] = test: Tested for percentage change in total cholesterol in cholic acid (0.5%)-cholesterol (1.5%) -peanut oil (5.5%)-fed rats at 30 mg/kg; assay type: functional; how it was run: as §1
O-acyltransferase = O-acyltransferase (Oryctolagus cuniculus, UniProt G1SFD9); test: In vitro inhibition of Acyl coenzyme A:cholesterol acyltransferase in intestinal microsomes isolated from cholesterol-fed rabbits; assay type: functional, Intestine
Chain of O-acyltransferase (G1SFD9 1-524): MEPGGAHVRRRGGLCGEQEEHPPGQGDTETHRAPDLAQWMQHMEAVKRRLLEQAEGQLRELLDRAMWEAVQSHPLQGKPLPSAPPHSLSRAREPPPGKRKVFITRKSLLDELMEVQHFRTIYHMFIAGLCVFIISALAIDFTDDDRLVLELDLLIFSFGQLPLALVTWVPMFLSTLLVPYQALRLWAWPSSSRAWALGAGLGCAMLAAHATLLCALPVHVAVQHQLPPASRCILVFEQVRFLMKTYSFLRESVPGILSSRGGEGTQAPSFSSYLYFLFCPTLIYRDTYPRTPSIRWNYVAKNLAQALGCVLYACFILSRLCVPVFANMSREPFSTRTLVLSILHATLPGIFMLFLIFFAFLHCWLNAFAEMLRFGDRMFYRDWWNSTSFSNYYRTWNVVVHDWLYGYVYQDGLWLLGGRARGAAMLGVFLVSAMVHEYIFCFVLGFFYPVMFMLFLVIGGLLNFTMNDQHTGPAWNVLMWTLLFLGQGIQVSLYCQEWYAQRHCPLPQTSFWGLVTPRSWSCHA
How it was run: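 Intestinal microsomes from cholesterol-fed rabbits were incubated with the compound and [1-14C]oleoyl-CoA as substrate. IC50 is the micromolar concentration giving 50% inhibition of enzyme activity. Each determination was done in triplicate.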

Row | SMILES | Change (Rattus norvegicus [1]) [%] | Change (Rattus norvegicus [2]) [%] | IC50 (O-acyltransferase) [nM]
1 | CC(C)c1cccc(C(C)C)c1NC(=O)CC(=O)c1ccccc1 | 0 | -4 | 810
2 | CCCCCCCCCCCC(=O)C(C)(C)C(=O)Nc1c(OC)cc(OC)cc1OC | 0 | -44 | 370
3 | CCCCCCCCCCCCCCC(=O)CC(=O)Nc1c(C(C)C)cccc1C(C)C | -34 | -57 | 24
4 | CCCCCCC1CCC(C(=O)Nc2c(C(C)C)cccc2C(C)C)C(=O)O1 (stereo unspecified) | – | -43 | –
5 | CC(C)c1cccc(C(C)C)c1NC(=O)CC(=O)C1(c2ccccc2)CCCC1 | – | -37 | 11
6 | CCCCCCCCCCCCC1CC(C(=O)Nc2c(C(C)C)cccc2C(C)C)C(=O)N1 (stereo unspecified) | – | -20 | 53
7 | CC(C)c1cccc(C(C)C)c1NC(=O)CC(=O)CCCCCCCCCCO | -2 | -29 | 230
8 | CCCCCCCCCCCC(=O)CC(=O)Nc1c(C(C)C)cccc1C(C)C | -25 | -43 | 69
9 | CCCCCCCCCCCCCC(=O)CC(=O)Nc1c(C(C)C)cccc1C(C)C | -38 | -66 | 6
10 | CCCCCCCCCCCCC(=O)CC(=O)Nc1c(C(C)C)cccc1C(C)C | -31 | -56 | 11
11 | CC(C)c1cccc(C(C)C)c1NC(=O)CC(=O)CCCCCCCCCCOC1CCCCO1 (stereo unspecified) | -17 | -67 | 57
12 | CC(C)c1cccc(C(C)C)c1NC(=O)CC(=O)CC(c1ccccc1)c1ccccc1 | -23 | -43 | 44
13 | CCCCCCCCCCCCC1CCCC(C(=O)Nc2c(C(C)C)cccc2C(C)C)C(=O)N1 (stereo unspecified) | – | -47 | 22
14 | CCCCCCCC1CCC(C(=O)Nc2c(C(C)C)cccc2C(C)C)C(=O)O1 (stereo unspecified) | – | -11 | 340
15 | CCCCCCCCCCCC(=O)C(C)(C)C(=O)N(C)c1c(OC)cc(OC)cc1OC | – | -40 | –
16 | CC(C)c1cccc(C(C)C)c1NC(=O)CC(O)CC(c1ccccc1)c1ccccc1 (stereo unspecified) | – | -10 | 3500
17 | CCCCCCCC1CC(C(=O)Nc2c(C(C)C)cccc2C(C)C)C(=O)O1 (stereo unspecified) | – | -26 | –
18 | CCCCCCCCCC(=O)CC(=O)Nc1c(C(C)C)cccc1C(C)C | -5 | -54 | 97
19 | CC(C)c1cccc(C(C)C)c1NC(=O)C/C(CC(c1ccccc1)c1ccccc1)=N\O | 0 | -1 | 210
20 | CC(C)c1cccc(C(C)C)c1NC(=O)CC(=O)C(c1ccccc1)c1ccccc1 | -21 | -65 | 35
21 | CCCCCCCCCCC(=O)CC(=O)Nc1c(C(C)C)cccc1C(C)C | – | -30 | 60
22 | CCCCCCCCCCCC(=O)CC(=O)Nc1c(OC)cc(OC)cc1OC | – | -31 | 150
23 | CCCCCCCCCCCC(=O)C(C)(C)C(=O)N(C)c1c(C(C)C)cccc1C(C)C | 0 | -60 | 1000

Reference: ChEMBL document CHEMBL1126837, “Inhibitors of acyl-CoA:cholesterol acyltransferase. 5. Identification and structure-activity relationships of novel beta-ketoamides as hypocholesterolemic agents” (J Med Chem, 1993)
